Screens as filed in PubChem BioAssay.
PglD DTNB: blocks C. jejuni PglD acetyltransferase activity; actives 0.098% (n = 360,000); inhibition, % at 12.5 µM; AID 602405; purified PglD enzyme, DTNB colorimetric CoA detection; in the data active = inhibition above about 16%, passing the limit was not always enough; inconclusive = no clear call, values can overlap the other calls
Ecoli rRNA inh: inhibitors of bacterial rRNA selective over humanized ribosomes. actives 1.6% (n = 350,000). GFP signal change (wild-type ribosome), % (no concentration beside the values). E. coli WT GFP vs humanized-ribosome RFP mutants, fluorescence, 24 h; hits give low values; DMSO median 0, no signal -100;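 active = significant combined selectivity score with lowered wild-type GFP, culture density cut under 30%, mutant RFP and density less affected; inactive = any of these conditions unmet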
Cneo AK release: causes C. neoformans cell lysis | adenylate kinase release luminescence, 4 h; normalised: neutral wells 0, clomiphene wells 100 | lysis activity, % at 15 µM | actives 0.2% (n = 360,000);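 active = mean lysis activity across replicates of at least 80%, whatever share of replicates individually reach that level; inactive = mean lysis activity below 80%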
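Material: C. neoformans cells | Amount: Yeast cell density of 5 × 10^6 cells/mL | Medium: Fresh YPD growth medium | Dosing: Single dose | Times: Static 4 h at 37 °C with compound, 1 h detection | Detection: AK luminescence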
Mot1-301 SUMO: SUMOylation pathway inhibition by Mot1-301 growth rescue | S. cerevisiae Mot1-301 growth rescue, ATP luminescence, 38.5C; percent above DMSO median, 100 means doubled | growth rescue, % at 18.8 µM | actives 1% (n = 320,000) | AID 2716;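 active = every valid replicate shows activation above 250% relative to neutral control wells; inactive = the rest, any valid replicate at or below 250%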
CR mimetic SO: lowers age-related superoxide in aged yeast cells; S. cerevisiae aged cells, superoxide DHE fluorescence; hits give low values; superoxide response (% of plate mean), % at 10 µM; actives 0.18% (n = 330,000);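 active = superoxide response under a set limit, about three screen SD below normal, cut at about 65% in these data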;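 also: yeast aged for seven days with compound at 30 °C before DHE staining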
HepG2 cytotox: HepG2 cell cytotoxicity. shares compounds with Ecoli rRNA inh. HepG2 viability, ATP luminescence, 72 h. activity change, negative = cytotoxicity, unspecified at 26 µM. 30 tested, under 10 active. AID 743480;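 active = compounds whose fitted half-maximal signal-loss concentration is at most twice their highest valid dose; inconclusive = flat curve with 30 to 70% signal loss, or poor fit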
AID977621: growth inhibition of wild-type GFP E. coli, dose response, H69 mutant RFP, cherry-pick | E. coli wild-type GFP strain growth, fluorescence, 24 h | activity change, negative = inhibition at 50 µM | 1,900 tested, under 10 active | shares compounds with Ecoli rRNA inh | AID 977621;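 active = Wild-type ribosome reporter drop at least double the humanized mutant ribosome reporter drop, growth loss under a set limit; inconclusive = no clear call, values can overlap the other calls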;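 also: wild-type GFP and H69 mutant RFP strains grown together 50/50 in each well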
AID977628: E. coli growth inhibition, wild-type GFP versus h24 humanized RFP strain, dose response, h24 mutant RFP vs wild-type GFP, cherry-pick | shares compounds with Ecoli rRNA inh | E. coli WT GFP strain growth, fluorescence, 24 h | activity change, negative = inhibition at 50 µM | 1,900 tested, under 10 active;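 active = compound lowering the normal-ribosome reporter at least twice as much as the humanized-ribosome reporter, growth loss under a set limit; inconclusive = no clear call, values can overlap the other calls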;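 also: wild-type GFP and h24 humanized RFP strains co-cultured 1 to 1 per well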
Large screens that a line does not name were inactive (follow-up assays come after a bar, where shown). The list is not random: actives were taken first. Their share in the collection is about 2.2%.

CC(C)NC(=O)N(C)C[C@@H]1OCCCC[C@H](C)Oc2ccc(NC(=O)C3CCCCC3)cc2C(=O)N([C@@H](C)CO)C[C@H]1C	none (no result: Mot1-301 SUMO, CR mimetic SO)
Cc1ccc2oc(C(=O)N(C)Cc3ccc(C)o3)c(C)c2c1	Ecoli rRNA inh -30 | AID977621 inactive | AID977628 inactive
CN(c1ccccc1)S(=O)(=O)c1ccc(Cl)c(C(=O)NC2=NCCS2)c1	none (no result: PglD DTNB, Cneo AK release)
COc1cc(OC)cc(C(=O)Nc2ccc(S(=O)(=O)Nc3cnc4ccccc4n3)cc2)c1	Ecoli rRNA inh -44 | AID977621 inactive
C=CCc1c(C)nc2cc(-c3ccc(C)cc3)[nH]n2c1=O	none
COc1ccc(CN(C)C[C@H]2Oc3ccc(NC(=O)NC(C)C)cc3C(=O)N([C@H](C)CO)C[C@H]2C)cc1	none (no result: Mot1-301 SUMO, CR mimetic SO)
O=C(CCNc1cccc(Cl)c1)c1cccs1	Ecoli rRNA inh -20 (no result: PglD DTNB, Cneo AK release) | AID977621 inactive | AID977628 inactive
CO[C@H]1CC[C@H]2CCOc3c(C#N)cccc3C(=O)N(C)C[C@@H](OC)[C@H](C)C(=O)N(C)C[C@H]1O2	none (no result: Mot1-301 SUMO, CR mimetic SO)
O=C(C[C@@H]1CC[C@@H]2[C@H](COC[C@H](O)CN2C(=O)Nc2ccc(Cl)cc2)O1)N1CCCCC1	Ecoli rRNA inh -22 (no result: Mot1-301 SUMO, CR mimetic SO) | AID977628 inconclusive
O=C(NCc1nc2ccccc2[nH]1)c1ccc(S(=O)(=O)N2CCCC2)cc1	Ecoli rRNA inh -29 | AID977621 inactive
C[C@@H]1CN([C@@H](C)CO)C(=O)c2cc(NC(=O)Nc3cccc4ccccc34)ccc2O[C@@H](C)CCCCO[C@@H]1CN(C)C	none (no result: PglD DTNB, Cneo AK release, Mot1-301 SUMO, CR mimetic SO) | AID977621 inactive | AID977628 inconclusive
COc1cc2c(cc1OC)C1(C)N(CC2)C(C(C)=O)=NN1c1ccc(Cl)cc1 (stereo not given)	Ecoli rRNA inh -17 | AID977621 inactive
CCNC(=O)[C@H]1[C@H](CO)[C@H]2Cn3c(cccc3=O)[C@@H]1N2CC1CCOCC1	none (no result: PglD DTNB, Cneo AK release, Mot1-301 SUMO, CR mimetic SO)
Fc1ccccc1C1CCN(Cc2nc(CC3CC3)no2)C1 (stereo not given)	Ecoli rRNA inh -18 (no result: PglD DTNB, Cneo AK release) | AID977621 inactive | AID977628 inactive
CNC[C@H]1Oc2cc(Br)ccc2S(=O)(=O)N([C@@H](C)CO)C[C@H]1C	none (no result: Mot1-301 SUMO, CR mimetic SO)
COc1ccc(-c2nc(Cn3c(SCc4cccc(F)c4)nc4ccncc43)c(C)o2)cc1OC	none
COCC(=O)Nc1ccc2c(c1)OC[C@@H](C)N(Cc1ccccn1)C[C@H](C)[C@H](OC)CN(C)C2=O	none (no result: Mot1-301 SUMO, CR mimetic SO)
COCCNC(=O)C[C@H]1CC[C@H]2[C@@H](COC[C@H](O)CN2S(=O)(=O)c2ccccc2C)O1	none (no result: Mot1-301 SUMO, CR mimetic SO)
CNC[C@@H]1Oc2ccc(NS(=O)(=O)c3cn(C)cn3)cc2CC(=O)N([C@H](C)CO)C[C@@H]1C	none (no result: Mot1-301 SUMO, CR mimetic SO)
C[C@@H]1CN([C@@H](C)CO)S(=O)(=O)c2ccc(-c3ccc(F)cc3)cc2O[C@@H]1CN(C)C(=O)Nc1ccccc1F	none (no result: Mot1-301 SUMO, CR mimetic SO)
Cc1ccc(-c2cc[n+](Cc3ccccc3)cc2)cc1	Ecoli rRNA inh -32 (no result: PglD DTNB, Cneo AK release) | AID977621 inactive | AID977628 inconclusive
NS(=O)(=O)c1ccc(NC(=O)CCCC(=O)O)cc1	none (no result: PglD DTNB, Cneo AK release)
N#CC1=C(SCC(N)=O)NC(=O)CC1c1cccc2ccccc12 (stereo not given)	none (no result: Mot1-301 SUMO, CR mimetic SO)
COC(=O)CN1C(=S)N(c2ccc(F)cc2)C(=O)C1CC(=O)Nc1ccc(F)cc1 (stereo not given)	Ecoli rRNA inh -24 | AID977621 inactive | AID977628 inactive
COc1ccc(-c2nc(C3CCCCC3)no2)cc1OC	Ecoli rRNA inh -19 | AID977621 inactive | AID977628 inactive
O=C(CN1CC[n+]2c(-c3cccs3)csc21)c1ccc(-c2ccccc2)cc1	Ecoli rRNA inh -41 (no result: PglD DTNB, Cneo AK release) | AID977621 inactive | AID977628 inactive
CCN(CC)CC(=O)Nc1sc2c(c1C(=O)c1ccccc1OC)CCC2	Ecoli rRNA inh -22 (no result: PglD DTNB, Cneo AK release) | AID977621 inactive | AID977628 inactive
NS(=O)(=O)c1ccc(NC(=O)CCC(=O)O)cc1	Ecoli rRNA inh -11 (no result: Mot1-301 SUMO, CR mimetic SO) | AID977621 inactive | AID977628 inconclusive
O=C(CCC1CCCN(C(=O)c2ccsc2)C1)N1CCN(c2ccccn2)CC1 (stereo not given)	Ecoli rRNA inh -18 | AID977621 inactive | AID977628 inactive
O=C(NC1CCCC(C(F)(F)F)C1)c1ccc([N+](=O)[O-])o1 (stereo not given)	Ecoli rRNA inh -24 | AID977628 inconclusive
CC1(C)CC(=O)C(C2C3=C(CC(C)(C)CC3=O)Oc3ccc4ccccc4c32)C(=O)C1 (stereo not given)	none (no result: PglD DTNB, Cneo AK release)
C[C@H](CO)N1C[C@H](C)[C@H](CN(C)C(=O)C2CC2)OCc2cn(nn2)CCCC1=O	none (no result: Mot1-301 SUMO, CR mimetic SO)
CC(C)=CC(=O)N1CCCC(N2CCN(c3ccccc3C)CC2)C1 (stereo not given)	none
Cc1cc(C(=O)Nc2ccc(Cl)cc2)c(C)n1Cc1cccs1	Ecoli rRNA inh -30 (no result: PglD DTNB, Cneo AK release) | AID977621 inactive | AID977628 inactive
COc1ccc(/C=N/Nc2nc(N3CCCC3)nc(N3CCCC3)n2)c(OC)c1OC	none (no result: PglD DTNB, Ecoli rRNA inh, Cneo AK release)
COC(=O)c1c(NC(=O)CCC(=O)O)sc(Cc2ccccc2)c1C	Ecoli rRNA inh -38 | HepG2 cytotox inactive
O=S(=O)(c1ccccc1)N1CC[C@@H]2[C@H](CO)Nc3ccc(Br)cc3[C@@H]21	Ecoli rRNA inh -42 (no result: Mot1-301 SUMO, CR mimetic SO) | AID977621 inactive
O=C(C[C@@H]1CC[C@H]2[C@@H](COC[C@@H](O)CN2C(=O)Nc2ccccc2)O1)NC1Cc2ccccc2C1	none (no result: Mot1-301 SUMO, CR mimetic SO)
Cc1cc(NC(=O)c2sc(Nc3ccc(F)c(Cl)c3)nc2N)no1	Ecoli rRNA inh -22 | AID977621 inactive | AID977628 inactive
O=C(O)C[C@H]1C[C@H]2c3cc(NC(=O)Nc4ccccc4)ccc3O[C@H]2[C@H](CO)O1	none (no result: Mot1-301 SUMO, CR mimetic SO)
O=C(C1CC1)N1[C@H](CO)[C@@H]2c3ccccc3N(S(=O)(=O)c3ccccc3)C[C@@H]21	none (no result: Mot1-301 SUMO, CR mimetic SO)
CC(=O)Nc1cccc(Nc2nc(-c3ccccc3)nc3ccccc23)c1	Ecoli rRNA inh -22 (no result: PglD DTNB, Cneo AK release) | AID977628 inconclusive
C[C@@H]1CCCCO[C@@H](CN(C)C)[C@@H](C)CN([C@@H](C)CO)C(=O)c2cc(NC(=O)Nc3cccc4ccccc34)ccc2O1	none (no result: Mot1-301 SUMO, CR mimetic SO) | AID977621 inactive | AID977628 inconclusive
C[C@@H]1CN([C@@H](C)CO)C(=O)c2cc(NS(=O)(=O)c3ccccc3)ccc2O[C@@H](C)CCCCO[C@@H]1CN(C)C	none (no result: Mot1-301 SUMO, CR mimetic SO)
CCc1cc2c(=O)n(Cc3ccccc3)c(SC3CCOC3=O)nc2s1 (stereo not given)	Ecoli rRNA inh -24 | AID977621 inactive
